Measured values from ChEMBL document CHEMBL5678802, “Small-molecule p21-activated kinase inhibitor PF-3758309 is a potent inhibitor of oncogenic signaling and tumor growth” (Proc Natl Acad Sci U S A, 2010).

Assays:
[1] = target: Serine/threonine-protein kinase PAK 6 (Homo sapiens, UniProt Q9NQU5); assay: Inhibition of PAK6 (unknown origin) using EVPRRKSLVGTPYWM peptide as substrate assessed as inhibition constant in presence of ATP by biochemical assay
Summary of the method: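 PAK6 kinase domain activity coupled to NADH oxidation via pyruvate kinase/lactate dehydrogenase (2 mM phosphoenolpyruvate, 0.33 mM NADH, 15 units/mL each PK and LDH) in 50 mM Hepes pH 7.5, 1 mM DTT, 5 mM MgCl2, 0.5 mM peptide 7, 0.072 mM ATP. Initial rates by linear least-squares regression; Ki from competitive or tight-binding inhibition fits.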

COLO 205 = assay: Antiproliferative activity against human COLO 205 cells assessed as inhibition of cell proliferation incubated for 3 days by CellTiter-Glo Luminescent Cell Viability Assay; format: functional, cell-based; conditions: COLO 205, 72 h
Summary of the method: (§1)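 Cancer cell lines seeded in 384-well plates on day 1; compound added on day 2 and left for 3 days. On day 5 all medium was aspirated, and viable cells were quantified by CellTiter-Glo luminescence, which measures cellular ATP. Dose-dependent effects on proliferation were determined.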

NCI-H1581 = assay: Antiproliferative activity against human NCI-H1581 cells assessed as inhibition of cell proliferation incubated for 3 days by CellTiter-Glo Luminescent Cell Viability Assay; format: functional, cell-based; conditions: NCI-H1581, 72 h; summary of the method: as §1
SK-MES-1 = assay: Antiproliferative activity against human SK-MES-1 cells assessed as inhibition of cell proliferation incubated for 3 days by CellTiter-Glo Luminescent Cell Viability Assay; format: functional, cell-based; conditions: SK-MES-1, 72 h
Summary of the method: (§2)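 Cells of each line were plated in 384-well plates on day 1 and exposed to compound from day 2 for 3 days. On day 5 all medium was aspirated. Viable cell number was read by CellTiter-Glo luminescence, which quantifies cellular ATP.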

NCI-H2087 = assay: Antiproliferative activity against human NCI-H2087 cells assessed as inhibition of cell proliferation incubated for 3 days by CellTiter-Glo Luminescent Cell Viability Assay; format: functional, cell-based; conditions: NCI-H2087, 72 h; summary of the method: as §2
NCI-H1395 = assay: Antiproliferative activity against human NCI-H1395 cells assessed as inhibition of cell proliferation incubated for 3 days by CellTiter-Glo Luminescent Cell Viability Assay; format: functional, cell-based; conditions: NCI-H1395, 72 h; summary of the method: as §1
HCC827 = assay: Antiproliferative activity against human HCC827 cells assessed as inhibition of cell proliferation incubated for 3 days by CellTiter-Glo Luminescent Cell Viability Assay; format: functional, cell-based; conditions: HCC827, 72 h; summary of the method: as §1
NCI-H1299 = assay: Inhibition of anchorage independent cell growth in human NCI-H1299 cells incubated for 6 days by Alamar blue reagent based fluorescence plate reader analysis; format: functional; conditions: NCI-H1299, 144 h
NCI-H1838 = assay: Inhibition of anchorage independent cell growth in human NCI-H1838 cells incubated for 6 days by Alamar blue reagent based fluorescence plate reader analysis; format: functional; conditions: NCI-H1838, 144 h
MCF10 = assay: Antiproliferative activity against human MCF10 cells assessed as inhibition of cell proliferation incubated for 3 days by CellTiter-Glo Luminescent Cell Viability Assay; format: functional, cell-based; conditions: MCF10, 72 h; summary of the method: as §1
[2] = target: Serine/threonine-protein kinase D2 (Homo sapiens) (UniProt Q9BZL6); assay: Inhibition of human PKD2 (PRKD2) in presence of ATP relative to control; conditions: concentration not given here
Chain of Serine/threonine-protein kinase D2 (Homo sapiens) (Q9BZL6 whole entry): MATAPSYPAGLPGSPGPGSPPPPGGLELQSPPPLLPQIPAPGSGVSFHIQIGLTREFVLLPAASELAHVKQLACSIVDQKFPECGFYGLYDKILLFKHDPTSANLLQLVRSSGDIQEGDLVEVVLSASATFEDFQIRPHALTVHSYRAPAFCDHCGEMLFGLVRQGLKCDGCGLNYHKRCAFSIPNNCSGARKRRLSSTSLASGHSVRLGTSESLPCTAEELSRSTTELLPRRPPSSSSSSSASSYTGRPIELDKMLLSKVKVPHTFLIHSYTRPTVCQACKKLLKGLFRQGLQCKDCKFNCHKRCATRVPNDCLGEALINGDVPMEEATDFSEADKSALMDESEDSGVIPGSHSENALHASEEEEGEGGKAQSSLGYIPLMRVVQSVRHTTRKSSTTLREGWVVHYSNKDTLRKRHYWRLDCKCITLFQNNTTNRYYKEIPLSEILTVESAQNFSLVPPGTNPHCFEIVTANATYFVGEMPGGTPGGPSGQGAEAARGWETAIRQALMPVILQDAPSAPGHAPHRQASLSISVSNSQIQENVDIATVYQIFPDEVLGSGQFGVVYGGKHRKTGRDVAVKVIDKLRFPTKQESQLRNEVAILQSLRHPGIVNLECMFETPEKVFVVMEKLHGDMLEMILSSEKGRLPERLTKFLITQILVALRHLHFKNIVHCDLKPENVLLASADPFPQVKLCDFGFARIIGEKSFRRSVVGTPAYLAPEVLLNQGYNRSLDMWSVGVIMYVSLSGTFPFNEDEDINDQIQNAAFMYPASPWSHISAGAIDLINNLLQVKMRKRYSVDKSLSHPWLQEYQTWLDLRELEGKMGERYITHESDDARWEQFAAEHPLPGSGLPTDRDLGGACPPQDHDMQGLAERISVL

[3] = target: T1, Protein kinase C beta type (Homo sapiens, UniProt P05771); assay: Inhibition of human PKCbeta1 in presence of ATP relative to control; conditions: concentration not given here
Target sequence in this assay (P05771 2-671 limits assumed): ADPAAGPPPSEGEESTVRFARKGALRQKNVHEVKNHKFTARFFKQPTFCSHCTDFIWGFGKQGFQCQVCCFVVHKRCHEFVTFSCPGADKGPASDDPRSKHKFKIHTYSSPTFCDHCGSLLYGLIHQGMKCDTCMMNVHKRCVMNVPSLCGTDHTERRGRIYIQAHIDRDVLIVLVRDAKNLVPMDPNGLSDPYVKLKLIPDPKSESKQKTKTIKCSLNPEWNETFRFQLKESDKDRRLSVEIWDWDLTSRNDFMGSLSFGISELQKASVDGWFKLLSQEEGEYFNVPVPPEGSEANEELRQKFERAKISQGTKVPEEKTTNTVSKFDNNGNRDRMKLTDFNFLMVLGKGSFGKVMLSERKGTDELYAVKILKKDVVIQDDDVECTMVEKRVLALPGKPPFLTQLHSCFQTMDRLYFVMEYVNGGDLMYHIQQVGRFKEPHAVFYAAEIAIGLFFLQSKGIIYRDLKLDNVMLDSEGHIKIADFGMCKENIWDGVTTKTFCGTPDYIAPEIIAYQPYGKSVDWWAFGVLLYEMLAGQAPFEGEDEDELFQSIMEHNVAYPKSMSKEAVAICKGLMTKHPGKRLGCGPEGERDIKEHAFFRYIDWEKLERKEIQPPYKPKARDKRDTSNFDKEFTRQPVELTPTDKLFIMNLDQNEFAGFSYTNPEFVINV

[4] = target: T2, Receptor-type tyrosine-protein kinase FLT3 (Homo sapiens, UniProt P36888); assay: Inhibition of human FLT3 assessed as inhibition constant in presence of ATP
T2 sequence (P36888 whole entry): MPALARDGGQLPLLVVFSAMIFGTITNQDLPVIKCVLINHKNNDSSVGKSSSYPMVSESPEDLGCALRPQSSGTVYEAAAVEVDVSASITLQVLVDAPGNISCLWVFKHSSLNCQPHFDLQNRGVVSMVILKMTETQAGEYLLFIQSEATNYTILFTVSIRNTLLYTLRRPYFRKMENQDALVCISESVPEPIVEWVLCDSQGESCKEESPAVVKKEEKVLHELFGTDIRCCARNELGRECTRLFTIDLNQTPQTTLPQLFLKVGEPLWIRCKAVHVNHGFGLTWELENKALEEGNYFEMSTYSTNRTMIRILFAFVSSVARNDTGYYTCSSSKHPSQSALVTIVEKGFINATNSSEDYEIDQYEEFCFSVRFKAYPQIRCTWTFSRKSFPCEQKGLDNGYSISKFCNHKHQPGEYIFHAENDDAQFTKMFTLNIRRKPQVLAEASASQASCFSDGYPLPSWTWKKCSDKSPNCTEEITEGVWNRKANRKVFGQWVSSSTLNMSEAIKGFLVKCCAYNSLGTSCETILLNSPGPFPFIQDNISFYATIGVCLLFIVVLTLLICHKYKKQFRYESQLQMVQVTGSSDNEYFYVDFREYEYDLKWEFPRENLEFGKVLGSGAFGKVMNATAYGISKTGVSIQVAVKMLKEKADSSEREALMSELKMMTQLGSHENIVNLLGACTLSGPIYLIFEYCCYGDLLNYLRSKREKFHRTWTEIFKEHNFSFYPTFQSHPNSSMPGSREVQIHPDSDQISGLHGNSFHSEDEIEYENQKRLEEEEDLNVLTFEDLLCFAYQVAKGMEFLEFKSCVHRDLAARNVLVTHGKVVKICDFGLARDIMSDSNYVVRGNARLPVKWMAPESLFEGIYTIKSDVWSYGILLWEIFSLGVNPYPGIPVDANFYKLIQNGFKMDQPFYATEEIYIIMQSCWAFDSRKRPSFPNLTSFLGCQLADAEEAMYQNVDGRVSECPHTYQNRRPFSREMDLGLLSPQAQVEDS

[5] = target: T1, Protein kinase C beta type; assay: Inhibition of human PKCbeta1 in presence of ATP
Target sequence in this assay (P05771 whole entry): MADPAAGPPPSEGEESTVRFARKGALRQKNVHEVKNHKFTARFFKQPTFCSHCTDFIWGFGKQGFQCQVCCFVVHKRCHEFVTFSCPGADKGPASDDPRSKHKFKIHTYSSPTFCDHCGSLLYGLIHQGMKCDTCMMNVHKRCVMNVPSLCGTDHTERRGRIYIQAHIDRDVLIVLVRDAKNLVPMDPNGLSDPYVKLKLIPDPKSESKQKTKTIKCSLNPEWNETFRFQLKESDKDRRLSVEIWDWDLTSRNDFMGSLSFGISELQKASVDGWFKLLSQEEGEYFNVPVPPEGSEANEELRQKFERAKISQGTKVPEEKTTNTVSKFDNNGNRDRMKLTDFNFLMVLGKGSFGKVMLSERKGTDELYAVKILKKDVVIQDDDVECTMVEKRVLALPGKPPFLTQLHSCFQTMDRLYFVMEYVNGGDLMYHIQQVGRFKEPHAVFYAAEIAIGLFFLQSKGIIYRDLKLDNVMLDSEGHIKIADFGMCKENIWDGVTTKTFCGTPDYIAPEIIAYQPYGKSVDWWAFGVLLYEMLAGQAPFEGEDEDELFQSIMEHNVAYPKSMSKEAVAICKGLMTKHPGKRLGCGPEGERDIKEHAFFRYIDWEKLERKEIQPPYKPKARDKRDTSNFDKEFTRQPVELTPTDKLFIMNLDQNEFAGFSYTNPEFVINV

[6] = target: T1, Protein kinase C beta type; assay: Inhibition of human PKCbeta-II in presence of ATP by cellular assay
Target sequence in this assay (P05771 whole entry): as above

HCT-116 [7] = assay: Induction of cell cycle arrest in human HCT-116 cells assessed as accumulation of cells at sub G1 phase at 100 nM measured after 48 hrs by fluorescence activated cell sorter analysis (reference value: 1.84%); format: functional
[8] = Inhibition of YFP/YFP variant coding sequence fused ARF1/gamma-COP (unknown origin) expressed in HEK293 cells incubated for 8 to 24 hrs by fluorescence based analysis; format: cell-based, Homo sapiens
HCT-116 [9] = assay: Antitumor activity against human HCT-116 cells xenografted in nude mouse assessed as inhibition of [3H]FLT uptake at 25 mg/kg, po administered once a day for 6 day and measured after 2 hrs post [3H]FLT administration by scintillation counter analysis relative to control; format: functional; conditions: HCT-116, 144 h
Summary of the method: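 HCT116 xenograft mice (tumors 300–350 mm3, n = 5 per group) received oral vehicle or compound, with harvests on days 2, 3 and 6. Isoflurane-anesthetized mice were given [3H]FLT (15 nCi/g, i.p.) 2 h before killing. Tumor and liver were weighed, solubilized and scintillation-counted. SUV = C/(ID/W), and uptake is reported as the tumor-to-liver SUV ratio.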

Chain of Serine/threonine-protein kinase PAK 6 (Q9NQU5 whole entry, the tested form may be a part): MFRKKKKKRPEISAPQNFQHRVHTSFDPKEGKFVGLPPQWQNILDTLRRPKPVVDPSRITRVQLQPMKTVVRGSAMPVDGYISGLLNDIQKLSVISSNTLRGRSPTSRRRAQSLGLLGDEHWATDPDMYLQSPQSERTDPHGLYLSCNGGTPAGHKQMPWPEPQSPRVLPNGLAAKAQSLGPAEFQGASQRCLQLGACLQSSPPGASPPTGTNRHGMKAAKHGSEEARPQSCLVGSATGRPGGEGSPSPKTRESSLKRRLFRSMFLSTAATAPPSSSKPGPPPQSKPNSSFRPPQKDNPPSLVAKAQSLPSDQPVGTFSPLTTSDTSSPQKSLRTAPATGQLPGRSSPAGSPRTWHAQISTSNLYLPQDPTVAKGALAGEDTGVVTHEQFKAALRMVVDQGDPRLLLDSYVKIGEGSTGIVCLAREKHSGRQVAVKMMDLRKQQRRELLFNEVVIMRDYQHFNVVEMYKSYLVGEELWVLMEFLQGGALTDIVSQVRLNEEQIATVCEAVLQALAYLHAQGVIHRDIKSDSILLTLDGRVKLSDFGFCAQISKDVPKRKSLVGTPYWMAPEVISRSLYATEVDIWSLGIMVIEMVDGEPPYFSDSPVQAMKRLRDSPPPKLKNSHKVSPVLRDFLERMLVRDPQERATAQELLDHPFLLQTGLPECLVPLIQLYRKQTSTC

Ki [1]: 17.1 nM
IC50 (COLO 205): 2.8 nM
IC50 (NCI-H1581): 0.6 nM
IC50 (SK-MES-1): 3.2 nM
IC50 (NCI-H2087): 4.3 nM
IC50 (NCI-H1395): 6.4 nM
IC50 (HCC827): 9.2 nM
IC50 (NCI-H1299): 7 nM
IC50 (NCI-H1838): 9.59 nM
inhibition [2]: 96%
inhibition [3]: 71%
Ki [4]: 81 nM
IC50 [5]: 280 nM
IC50 [6]: 1390 nM
IC50 [8]: 7.9 nM
SMILES: Cc1nc(Nc2n[nH]c3c2CN(C(=O)N[C@H](CN(C)C)c2ccccc2)C3(C)C)c2sccc2n1 [PF-03758309]
IC50 (MCF10): 0.21 nM
Activity (HCT-116 [7]): 12.43%
inhibition in vivo at 25 mg/kg (HCT-116 [9]): 43.1%
